Calls of active or inactive are those of the source. No cut-off for these calls is given here.

Test [1] addresses T1, Toll-like receptor 8 (Homo sapiens) (UniProt Q9NR97).
T1 sequence (whole entry): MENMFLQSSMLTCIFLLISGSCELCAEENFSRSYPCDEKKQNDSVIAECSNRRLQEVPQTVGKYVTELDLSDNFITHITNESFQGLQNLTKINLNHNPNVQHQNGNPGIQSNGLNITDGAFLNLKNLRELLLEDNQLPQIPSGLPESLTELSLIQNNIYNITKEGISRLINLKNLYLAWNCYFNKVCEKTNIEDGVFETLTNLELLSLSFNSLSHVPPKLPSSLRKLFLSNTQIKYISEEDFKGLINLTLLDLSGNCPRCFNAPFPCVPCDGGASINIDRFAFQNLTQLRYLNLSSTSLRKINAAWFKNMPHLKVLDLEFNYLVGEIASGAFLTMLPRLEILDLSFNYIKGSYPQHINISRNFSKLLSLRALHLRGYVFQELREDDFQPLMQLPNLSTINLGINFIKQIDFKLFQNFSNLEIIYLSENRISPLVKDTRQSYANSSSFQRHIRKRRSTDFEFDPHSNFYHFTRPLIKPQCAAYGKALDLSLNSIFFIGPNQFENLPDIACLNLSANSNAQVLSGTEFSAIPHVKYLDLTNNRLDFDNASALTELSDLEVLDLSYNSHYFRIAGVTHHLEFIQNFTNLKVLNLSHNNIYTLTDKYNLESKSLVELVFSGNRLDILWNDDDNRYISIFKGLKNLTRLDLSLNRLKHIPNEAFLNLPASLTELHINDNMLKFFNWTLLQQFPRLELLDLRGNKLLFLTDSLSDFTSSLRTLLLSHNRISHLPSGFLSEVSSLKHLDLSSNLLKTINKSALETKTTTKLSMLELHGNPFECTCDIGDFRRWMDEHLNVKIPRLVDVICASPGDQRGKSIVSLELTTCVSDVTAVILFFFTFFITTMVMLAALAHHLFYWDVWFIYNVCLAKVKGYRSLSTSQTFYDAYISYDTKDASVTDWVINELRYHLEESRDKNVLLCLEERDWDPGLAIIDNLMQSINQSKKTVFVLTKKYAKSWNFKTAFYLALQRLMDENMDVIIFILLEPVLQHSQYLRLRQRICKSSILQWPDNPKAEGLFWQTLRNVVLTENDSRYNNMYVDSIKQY
Kind of test: Activation of human TLR8 expressed in HEK293XL assessed as fold induction of NF-kappaB activity at 50 ug/ml after 18 hrs by reporter gene assay relative to control. The gist of the method: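 HEK293 cells stably expressing human TLR7 or TLR8, transiently transfected with SEAP reporter plasmid; medium replaced, SIMRA compounds added, 18 h incubation. Supernatant SEAP measured by QuantiBlue; expressed as fold increase in NF-κB activity over PBS control. Tabulated data at 50 μg/mL, representative of three independent experiments.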

Test [2] deals with Splenocyte. Kind of test: Immunomodulatory activity in C57BL/6 mouse splenocytes bearing TLR7 receptor assessed as IL12 release at 100 ug/ml after 24 hrs by ELISA. Type of test: functional, cell-based. The method, boiled down: (§1)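 C57BL/6 splenocytes in RPMI 1640 with 10% FBS, penicillin/streptomycin, 2 mM L-glutamine, plated at 5 × 10^6 cells/mL; compounds in PBS added, 37 °C for 24 h. Supernatant IL-12 and IL-6 by ELISA; representative of three independent experiments.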

Test [3] concerns Splenocyte. Put plainly: Immunomodulatory activity in C57BL/6 mouse splenocytes bearing TLR7 receptor assessed as IL6 release at 100 ug/ml after 24 hrs by ELISA. Type of test: functional, cell-based. The gist of the method:
as §1

For test [4], the system named is PBMC. Put plainly: Immunomodulatory activity in human PBMC assessed as induction of IL12 at 100 ug/ml after 24 hrs. The test is classed as functional, cell-based. The method, boiled down: (§2)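 Human PBMCs plated at 5 × 10^6 cells/mL; compounds dissolved in PBS added at various concentrations, 37 °C for 24 h. Supernatant cytokines/chemokines quantified with human Luminex multiplex kit.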

The test system of test [5] is PBMC. Put plainly: Immunomodulatory activity in human PBMC assessed as induction of IFN-alpha at 100 ug/ml after 24 hrs.
Test [6] relates to PBMC. Put plainly: Immunomodulatory activity in human PBMC assessed as induction of TNFalpha at 100 ug/ml after 24 hrs. Type of test: functional, cell-based. The gist of the method: as §2
The target in test [7] is T2, Toll-like receptor 9 (Mus musculus) (UniProt Q9EQU3).
T2 sequence (whole entry): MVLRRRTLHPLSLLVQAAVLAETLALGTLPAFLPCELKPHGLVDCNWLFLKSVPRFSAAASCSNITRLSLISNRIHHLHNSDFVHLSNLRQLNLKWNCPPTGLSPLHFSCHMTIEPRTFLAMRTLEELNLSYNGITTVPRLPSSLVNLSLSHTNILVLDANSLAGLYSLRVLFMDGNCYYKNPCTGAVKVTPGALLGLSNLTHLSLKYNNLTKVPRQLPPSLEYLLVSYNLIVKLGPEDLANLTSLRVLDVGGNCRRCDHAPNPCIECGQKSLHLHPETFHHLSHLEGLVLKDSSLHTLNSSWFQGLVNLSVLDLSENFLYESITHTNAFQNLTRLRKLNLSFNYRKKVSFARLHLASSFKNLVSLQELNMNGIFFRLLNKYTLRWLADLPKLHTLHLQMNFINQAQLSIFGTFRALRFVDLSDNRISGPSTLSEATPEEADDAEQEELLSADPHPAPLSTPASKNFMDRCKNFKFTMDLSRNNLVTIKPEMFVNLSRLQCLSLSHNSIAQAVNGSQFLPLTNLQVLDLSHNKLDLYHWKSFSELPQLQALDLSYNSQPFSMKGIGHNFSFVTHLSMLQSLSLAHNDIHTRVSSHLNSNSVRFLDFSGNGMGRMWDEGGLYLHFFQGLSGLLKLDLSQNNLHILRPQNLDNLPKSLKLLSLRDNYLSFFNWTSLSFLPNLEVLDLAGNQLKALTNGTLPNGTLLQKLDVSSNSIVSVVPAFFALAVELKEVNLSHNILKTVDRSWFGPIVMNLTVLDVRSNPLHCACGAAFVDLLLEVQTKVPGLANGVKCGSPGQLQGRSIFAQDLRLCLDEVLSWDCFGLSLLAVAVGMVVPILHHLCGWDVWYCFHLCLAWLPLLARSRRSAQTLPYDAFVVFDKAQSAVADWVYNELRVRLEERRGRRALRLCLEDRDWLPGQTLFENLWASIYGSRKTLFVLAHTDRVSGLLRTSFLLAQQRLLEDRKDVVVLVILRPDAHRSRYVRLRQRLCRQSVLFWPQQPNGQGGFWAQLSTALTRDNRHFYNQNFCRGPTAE
Kind of test: Activation of mouse TLR9 expressed in HEK293 assessed as induction of NF-kappaB activity reporter gene assay. The test is classed as cell-based.

Turning to `Nc1ccn([C@@H]2O[C@H](COP(=O)(S)O[C@H]3[C@@H](O)[C@H](n4cnc5c(N)ncnc54)O[C@@H]3CO)[C@@H](OP(=O)(S)OC[C@H]3O[C@@H](n4ccc5c(=O)[nH]c(N)nc54)[C@H](O)[C@@H]3OP(=O)(S)OC[C@H]3O[C@@H](n4ccc(=O)[nH]c4=O)[C@H](O)[C@@H]3OP(=O)(S)OC[C@H]3O[C@@H](n4ccc5c(=O)[nH]c(N)nc54)[C@H](O)[C@@H]3OP(=O)(S)OC[C@H]3O[C@@H](n4cnc5c(N)nc(N)nc54)[C@H](O)[C@@H]3OP(=O)(S)OC[C@H]3O[C@@H](n4cnc5c(N)ncnc54)[C@H](O)[C@@H]3OP(=O)(S)OC[C@H]3O[C@@H](n4ccc5c(=O)[nH]c(N)nc54)[C@H](O)[C@@H]3OP(=O)(S)OC[C@H]3O[C@@H](n4ccc(N)nc4=O)[C@H](O)[C@@H]3OP(=O)(S)OC[C@H]3O[C@@H](n4ccc(=O)[nH]c4=O)[C@H](O)[C@@H]3OP(=O)(S)OC[C@H]3O[C@@H](n4ccc(=O)[nH]c4=O)[C@H](O)[C@@H]3OP(=O)(S)OCC(O)COP(=O)(S)O[C@H]3[C@@H](O)[C@H](n4ccc(=O)[nH]c4=O)O[C@@H]3COP(=O)(S)O[C@H]3[C@@H](O)[C@H](n4ccc(=O)[nH]c4=O)O[C@@H]3COP(=O)(S)O[C@H]3[C@@H](O)[C@H](n4ccc(N)nc4=O)O[C@@H]3COP(=O)(S)O[C@H]3[C@@H](O)[C@H](n4ccc5c(=O)[nH]c(N)nc54)O[C@@H]3COP(=O)(S)O[C@H]3[C@@H](O)[C@H](n4cnc5c(N)nc(N)nc54)O[C@@H]3COP(=O)(S)O[C@H]3[C@@H](O)[C@H](n4cnc5c(N)nc(N)nc54)O[C@@H]3COP(=O)(S)O[C@H]3[C@@H](O)[C@H](n4ccc5c(=O)[nH]c(N)nc54)O[C@@H]3COP(=O)(S)O[C@H]3[C@@H](O)[C@H](n4ccc(=O)[nH]c4=O)O[C@@H]3COP(=O)(S)O[C@H]3[C@@H](O)[C@H](n4ccc5c(=O)[nH]c(N)nc54)O[C@@H]3COP(=O)(S)O[C@H]3[C@@H](O)[C@H](n4ccc(N)nc4=O)O[C@@H]3COP(=O)(S)O[C@H]3[C@@H](O)[C@H](n4cnc5c(N)ncnc54)O[C@@H]3CO)[C@H]2O)c(=O)n1` (some centres undefined), the fold change (FC) in test [1] was 2. Also, the outcome in the test with Splenocyte [2] and in the test with Splenocyte [3] was Active. Further, the Activity in the test with PBMC [4] stood at 864 pg/mL; in the test on PBMC [6], 165 pg/mL. Also, the IFN-alpha with PBMC [5] was found to be 123 pg/mL. In test [7], the result was inactive.

For `Nc1ccn([C@@H]2O[C@H](COP(=O)(S)O[C@H]3[C@@H](O)[C@H](n4cnc5c(N)ncnc54)O[C@@H]3COP(=O)(S)O[C@H]3[C@@H](O)[C@H](n4cnc5c(N)ncnc54)O[C@@H]3CO)[C@@H](OP(=O)(S)OC[C@H]3O[C@@H](n4ccc(=O)[nH]c4=O)[C@H](O)[C@@H]3OP(=O)(S)OC[C@H]3O[C@@H](n4ccc5c(=O)[nH]c(N)nc54)[C@H](O)[C@@H]3OP(=O)(S)OC[C@H]3O[C@@H](n4cnc5c(N)ncnc54)[C@H](O)[C@@H]3OP(=O)(S)OC[C@H]3O[C@@H](n4cnc5c(N)ncnc54)[C@H](O)[C@@H]3OP(=O)(S)OC[C@H]3O[C@@H](n4ccc5c(=O)[nH]c(N)nc54)[C@H](O)[C@@H]3OP(=O)(S)OC[C@H]3O[C@@H](n4ccc(N)nc4=O)[C@H](O)[C@@H]3OP(=O)(S)OC[C@H]3O[C@@H](n4ccc(=O)[nH]c4=O)[C@H](O)[C@@H]3OP(=O)(S)OC[C@H]3O[C@@H](n4ccc(=O)[nH]c4=O)[C@H](O)[C@@H]3OP(=O)(S)OCC(O)COP(=O)(S)O[C@H]3[C@@H](O)[C@H](n4ccc(=O)[nH]c4=O)O[C@@H]3COP(=O)(S)O[C@H]3[C@@H](O)[C@H](n4ccc(=O)[nH]c4=O)O[C@@H]3COP(=O)(S)O[C@H]3[C@@H](O)[C@H](n4ccc(N)nc4=O)O[C@@H]3COP(=O)(S)O[C@H]3[C@@H](O)[C@H](n4ccc5c(=O)[nH]c(N)nc54)O[C@@H]3COP(=O)(S)O[C@H]3[C@@H](O)[C@H](n4cnc5c(N)ncnc54)O[C@@H]3COP(=O)(S)O[C@H]3[C@@H](O)[C@H](n4cnc5c(N)ncnc54)O[C@@H]3COP(=O)(S)O[C@H]3[C@@H](O)[C@H](n4ccc5c(=O)[nH]c(N)nc54)O[C@@H]3COP(=O)(S)O[C@H]3[C@@H](O)[C@H](n4ccc(=O)[nH]c4=O)O[C@@H]3COP(=O)(S)O[C@H]3[C@@H](O)[C@H](n4ccc(N)nc4=O)O[C@@H]3COP(=O)(S)O[C@H]3[C@@H](O)[C@H](n4cnc5c(N)ncnc54)O[C@@H]3COP(=O)(S)O[C@H]3[C@@H](O)[C@H](n4cnc5c(N)ncnc54)O[C@@H]3CO)[C@H]2O)c(=O)n1` (some centres undefined), the fold change (FC) in test [1] was determined as 1. For the same compound, the result with Splenocyte [2] and with Splenocyte [3] was Active. Further, the Activity in the test on PBMC [4] was determined as 260 pg/mL; in the test with PBMC [6], 7.5 pg/mL. The IFN-alpha with PBMC [5] was determined as 84.5 pg/mL. The outcome in test [7] was inactive.

The values are drawn from ChEMBL document CHEMBL1154352, “Toll-like receptor 7 selective synthetic oligoribonucleotide agonists: synthesis and structure-activity relationship studies” (J Med Chem, 2009).
